Screening data from PubChem BioAssay.
The list is not random: actives were taken first. Their share in the collection is about 9.6%.
TNAP act hi DEA – activators of human TNAP at high phosphate acceptor concentration | P05186 | purified TNAP, CDP-star luminescence, 1 M DEA, 30 min; active compounds read high; 0 = EDTA background, 1 = DMSO-only activity | activation factor at 20 µM | 200,000 tested, under 10 active | AID 1136;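 active means activation factor at least 2 at 20 µM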
Target sequence (P05186 whole entry, looked up): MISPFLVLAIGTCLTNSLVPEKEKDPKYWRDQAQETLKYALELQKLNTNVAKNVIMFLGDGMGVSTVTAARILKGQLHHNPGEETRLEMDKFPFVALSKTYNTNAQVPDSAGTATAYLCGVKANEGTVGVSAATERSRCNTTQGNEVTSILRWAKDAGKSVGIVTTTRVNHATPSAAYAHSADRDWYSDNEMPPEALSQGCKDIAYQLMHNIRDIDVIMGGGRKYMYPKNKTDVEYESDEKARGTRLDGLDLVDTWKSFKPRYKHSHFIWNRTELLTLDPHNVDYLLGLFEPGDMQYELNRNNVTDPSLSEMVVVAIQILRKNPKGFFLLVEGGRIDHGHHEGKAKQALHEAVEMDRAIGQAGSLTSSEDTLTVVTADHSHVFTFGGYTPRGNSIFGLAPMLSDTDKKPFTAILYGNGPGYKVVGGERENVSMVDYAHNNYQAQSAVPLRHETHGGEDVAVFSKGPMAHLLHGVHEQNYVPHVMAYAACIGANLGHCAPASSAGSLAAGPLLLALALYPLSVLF
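system = human TNAP | amount = enzyme diluted 1/800 final | reagent = 100 µM CDP-star substrate | signal = luminescent substrate turnover signal | dosing = one dose, 20 µM | benchmarks = EDTA negative control, DMSO positive control | measure = activation factor | timing = 30 min reaction, room temperature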
HCT116 PTEN-null – PTEN-deleted cell growth suppression; viability, % at 10 µM; HCT116 PTEN-null viability, CellTiter-Glo, 60 h; active compounds read low; hit rate 1.2% among 140,000;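 active means viability at or below a set limit, 4 SD under the median of all tested compounds, cut at about 3.7% in these data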;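 further: PTEN knockout HCT116 line with beta catenin targeted HCT116 as companion control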
L major viab – Leishmania major promastigote growth inhibition; Leishmania major promastigotes, resazurin fluorescence viability; inhibition, % at 10 µM; hit rate 9% among 200,000; in the data active means inhibition above about 50%;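 further: promastigotes grown with compound for 44 hours at 28 °C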
TNAP inh hiacc – TNAP (human) inhibition, high acceptor; inhibition, % at 20 µM; hit rate 0.03% among 200,000; P05186; purified TNAP, CDP-star luminescence, 1 M DEA;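 active means over 50% inhibition of tissue-nonspecific alkaline phosphatase at 20 µM in the single-dose screen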
TNAP inh noacc – blocks human TNAP activity with no phosphate acceptor present | purified TNAP, CDP-star luminescence, 30 min | inhibition, % at 20 µM | hit rate 0.26% among 200,000;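 active means tissue-nonspecific alkaline phosphatase inhibition above about 50% at 20 µM in the single-dose screen, limit read from the data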
bCat KO growth – beta-catenin-lacking colon tumor cell growth suppression; HCT116 beta-catenin knockout viability, CellTiter-Glo, 60 h; active compounds read low; hit rate 1.5% among 140,000; viability, % at 10 µM; AID 818;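 active means viability at or under a set limit, the compound median less 4 SD, cut at about 6% in these data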
Of the large screens only hits and unclear results are named; the others gave an inactive call.

O=C(Nc1ccc2c(c1)OCO2)c1cc(C2CC2)on1	L major viab 52.0
C=CCn1c(=O)c2ccccc2n2c(Sc3nnnn3-c3ccccc3)nnc12	L major viab 56
COc1ccc(N=C2SC(CC(=O)Nc3ccccc3)C(=O)N2CCN2CCOCC2)cc1 (stereo unspecified)	L major viab 56 (no result: HCT116 PTEN-null, bCat KO growth)
O=[N+]([O-])c1cccc(/C=C/c2nc3ccc([N+](=O)[O-])cc3[nH]2)c1	HCT116 PTEN-null 3.7, L major viab 54.8
O=C(c1ccc(F)cc1)N1CCN(C(=O)c2ccc([N+](=O)[O-])cc2)CC1	none (no result: HCT116 PTEN-null, bCat KO growth)
O=C(CCc1ccccc1)Nc1nnc(-c2ccc3c(c2)OCCO3)o1	L major viab 70 (no result: HCT116 PTEN-null, bCat KO growth)
CC1(C)CC(n2c(NCCO)nc3c(c2=O)C2(CCCC2)Cc2ccccc2-3)CCO1 (stereo unspecified)	L major viab 100
COC(=O)C1=C(C)N(c2ccc(C)c(C)c2)/C(=C/c2cccs2)C1=O	L major viab 82.5
COc1cccc(C2C3=C(CC(C)(C)CC3=O)Nc3cc(OC)c(OC)cc32)c1 (stereo unspecified)	none (no result: HCT116 PTEN-null, bCat KO growth)
COc1cc(NC(=S)N2CCN(C/C=C/c3ccccc3)CC2)cc(OC)c1	none
O=C(NCc1ccc(Cl)cc1)C1CCN(S(=O)(=O)c2cc([N+](=O)[O-])ccc2Cl)CC1	L major viab 80
Cc1ccc(N=Cc2c(O)[nH]c3ccccc23)c([N+](=O)[O-])c1	none (no result: HCT116 PTEN-null, bCat KO growth)
Cc1c(NS(=O)(=O)c2ccc(Cl)c(C(=O)OCC(=O)NCc3ccco3)c2)c(=O)n(-c2ccccc2)n1C	none (no result: HCT116 PTEN-null, bCat KO growth)
CCOC(=O)c1cc2sccc2n1CC(=O)N1CCCc2ccccc21	L major viab 91.7
CCNc1c2c(nc3ccccc13)CC(C)(C)CC2=O	L major viab 58
Cc1ccc(CN=c2c([N+](=O)[O-])nn(-c3ccc(Cl)cc3)n2O)cc1	none (no result: HCT116 PTEN-null, bCat KO growth)
Cc1cc(C)c(OCCOCCN(C)C)c(Br)c1	L major viab 96
Cc1cc(Cl)cc(Cl)c1OCCCCN(C)C	L major viab 86
Cc1ccccc1OCC(=O)NNC(=O)CCN1C(=O)c2ccccc2C1=O	none (no result: HCT116 PTEN-null, bCat KO growth)
Cc1cc(C)n(-c2nc3ccccc3c(=O)n2OCC(=O)N(C)C)n1	none
CCc1ccc(NC(=S)N(CCN(C)C)C(C)c2ccncc2)cc1 (stereo unspecified)	none (no result: HCT116 PTEN-null, bCat KO growth)
CCOC(=O)c1sc(Nc2nc(OC)cc(OC)n2)nc1C	L major viab 54 (no result: HCT116 PTEN-null, bCat KO growth)
O=C(Cn1nnc(-c2cccc(C(F)(F)F)c2)n1)NC1CCCC1	none
Cc1cc(C(=O)CSc2ncn[nH]2)c(C)n1-c1cccc(S(=O)(=O)N2CCOCC2)c1	L major viab 59.1
O=C(O)CCCCCn1c(SCC(=O)c2ccc(O)c(O)c2)nc2ccsc2c1=O	TNAP inh noacc 94.1
CC(=O)NCc1ccc(C(=O)CCl)cc1	L major viab 93 (no result: HCT116 PTEN-null, bCat KO growth)
Cc1ccc(-n2cccn2)c(CN2CCCC(C(=O)c3sccc3C)C2)c1 (stereo unspecified)	L major viab 86.6 (no result: HCT116 PTEN-null, bCat KO growth)
Nc1c([N+](=O)[O-])c(=O)oc2ccccc12	none (no result: HCT116 PTEN-null, bCat KO growth)
c1coc(CNC2CCCCCCC2)c1	none
COc1ccc(CCNC(=O)COC(=O)CCC(=O)c2ccc(F)cc2)cc1	none (no result: HCT116 PTEN-null, bCat KO growth)
O=[N+]([O-])c1ccc2[nH]ncc2c1	none (no result: HCT116 PTEN-null, bCat KO growth)
O=C(NCCO)C(=O)c1c(-c2ccccc2)cc2ccccn12	none (no result: HCT116 PTEN-null, bCat KO growth)
Cc1ccc([N+](=O)[O-])cc1N	none (no result: HCT116 PTEN-null, bCat KO growth)
O=C(CN(C(=O)CSc1nc2ccccc2o1)c1cccc(F)c1)NC1CCCCC1	none
S=C(c1ccc(N2CCCC2)cc1)N1CCCCC1	L major viab 88
N#C/C=C(/N)N1CCN(c2ccc(Cl)c(Cl)c2)CC1	L major viab 70
CC1(C)Cc2c(ccc3ccccc23)C2=C(C(=O)N3CCCC3)C(=O)C(=O)N21	none (no result: HCT116 PTEN-null, bCat KO growth)
N=c1n(CCN2CCOCC2)c2ccccc2n1CC(O)COc1ccccc1 (stereo unspecified)	none
CC1CC(C)CN(CCCNC(=O)Cn2ncn3cccc3c2=O)C1 (stereo unspecified)	none
O=[N+]([O-])c1cc(-c2ncccn2)c([N+](=O)[O-])s1	bCat KO growth 2.2
Cc1cccc(NC(=S)N2CCC(C(N)=O)(N3CCCCC3)CC2)c1C	none (no result: HCT116 PTEN-null, bCat KO growth)
CCOC(=O)C1=C(O)/C(=C/c2ccc(OCC(=O)O)c(OCC)c2)SC1=Nc1ccccc1	none (no result: HCT116 PTEN-null, bCat KO growth)
CNS(=O)(=O)c1cnccc1N1CCN(c2cccc(Cl)c2)CC1	L major viab 99.9
Cc1cccc(N=c2c([N+](=O)[O-])nn(-c3ccc(Cl)cc3)n2O)c1	L major viab 78.5 (no result: HCT116 PTEN-null, bCat KO growth)
COc1ccc(-c2noc(CCC(=O)NCCCN3CCC(Cc4ccccc4)CC3)n2)cc1	L major viab 100
CC(/C=C/c1ccccc1F)=N\NC(=O)c1cccc(F)c1	L major viab 90.2 (no result: HCT116 PTEN-null, bCat KO growth)
C=CCc1ccccc1OCC(O)CN1CCN(c2ccc(OC)cc2)CC1 (stereo unspecified)	L major viab 70.4
CN(C)CCCN(C(=O)c1sc2ccccc2c1Cl)c1nc2ccc(F)cc2s1	L major viab 72
COc1cccc(CN(C)Cc2nc(Cc3ccccc3Cl)no2)c1	none (no result: HCT116 PTEN-null, bCat KO growth)
CCc1ccc(NC(=O)C(C)OC(=O)c2cccc(S(=O)(=O)N3CCc4ccccc4C3)c2)cc1 (stereo unspecified)	L major viab 89
O=C(CN(Cc1ccc(Cl)c(Cl)c1)S(=O)(=O)c1ccccc1)N/N=C\c1ccc2c(c1)OCO2	L major viab 88
Cc1cccc(NNC(N)=S)c1C	none (no result: HCT116 PTEN-null, bCat KO growth)
CCOC(=O)C1CCC(CN(Cc2ccccc2)S(=O)(=O)c2ccc([N+](=O)[O-])cc2)CC1 (stereo unspecified)	none
O=C(COC(=O)C1Cc2ccccc2CN1C(=O)c1ccccc1)Nc1ccc(SC(F)F)cc1 (stereo unspecified)	none
Cc1ccc(-c2nc3ccsc3c(=O)[nH]2)cc1	none (no result: HCT116 PTEN-null, bCat KO growth)
CCCCCC(=O)Nc1nc(C)c(-c2csc(Nc3ccc(Cl)cc3)n2)s1	none
CCn1c(SCC(=O)NC2CCS(=O)(=O)C2)nnc1-c1ccccc1 (stereo unspecified)	none (no result: HCT116 PTEN-null, bCat KO growth)
CCN1CCC(NC(=O)Nc2cc(Cl)ccc2OC)CC1	none (no result: HCT116 PTEN-null, bCat KO growth)
Cn1c(/C(C#N)=C/C2CC=CCC2)nc2ccccc21 (stereo unspecified)	L major viab 79.3
CCCCOc1ccc(C(=O)NNC(=S)NC(=O)CC)cc1	L major viab 93, bCat KO growth 4.5
CCSc1cc(N2CCOCC2)nc(-c2ccc(Cl)cc2)n1	none
COc1ccc(CNn2c(-c3cccs3)nc3ccccc3c2=O)cc1OC	none (no result: HCT116 PTEN-null, bCat KO growth)
CCc1ccc(OCC(=O)N/N=C/c2cc([N+](=O)[O-])ccc2N2CCCCCC2)cc1	L major viab 100
COc1ccc(NC(=O)/C(C#N)=C\c2ccc(OCc3ccc(C(=O)O)cc3)c(OC)c2)cc1	none (no result: HCT116 PTEN-null, bCat KO growth)
